# Measurements from different studies.
# Protocols differ between the studies behind these lines.
# Target: Serine/threonine-protein kinase PAK 6 (PAK6, Homo sapiens, UniProt Q9NQU5)
Compound,effect on,action,method,concentration,quantity,value
CCC(=N\O)/C(C)=C/c1ccc(F)cc1,cell-free assay,,competition with immobilised ligand,1 µM,remaining binding,100%
CCN(CC)CCNC(=O)c1c(C)[nH]c(/C=C2\C(=O)Nc3ccc(F)cc32)c1C,enzyme activity,inhibitor,,10 µM,inhibition,29%
COc1cc2ncnc(Nc3ccc(Oc4ccccc4)c(C)c3C)c2cc1OC,enzyme activity,inhibitor,,1 µM,inhibition,-6%
Cc1ccc(NC(=O)c2ccc(C)c(C(F)(F)F)c2)cc1C#Cc1nn(C2CCC(O)CC2)c2ncnc(N)c12 (centres unmarked),cell-free assay,,,10 µM,remaining signal,92%
Cn1cc(Cl)c2c(Oc3c(F)cc(Nc4cc(Cl)nc(N)n4)cc3F)ccnc21,cell-free assay,,competition with immobilised ligand,0.1 µM,remaining binding,100%
Nc1nc(NC2CCCCC2)sc1C(=O)c1ccccc1,enzyme activity,inhibitor,,10 µM,remaining activity,93%
FC(F)c1nc2ccccc2n1-c1nc(N2CCOCC2)nc(N2CCOCC2)n1,enzyme activity,inhibitor,,10 µM,remaining activity,93%
Nc1nc(Nc2ccc(S(N)(=O)=O)cc2)nn1C(=O)c1c(F)cccc1F,cell-free assay,,,0.5 µM,remaining signal,101%
CNC(=O)c1ccc(Nc2ncc(C(F)(F)F)c(NCc3nccnc3N(C)S(C)(=O)=O)n2)cc1,cell-free assay,,competition with immobilised ligand,0.1 µM,remaining binding,100%
Cc1ccc(Nc2nccc(N(C)c3ccc4c(C)n(C)nc4c3)n2)cc1S(N)(=O)=O,cell-free assay,inhibitor,,0.5 µM,remaining signal,105%
Cc1ccc(C(=O)NCc2ccsc2)cc1C#Cc1cn(C(C)C)c2ncnc(N)c12,enzyme activity,inhibitor,,1 µM,activity vs control,108%
Cn1nc(C(=O)NCc2ccc(C(=O)O)cc2)cc1-c1ccc2[nH]ccc2c1,cell-free assay,,competition with immobilised ligand,0.1 µM,remaining binding,96%
FC(F)(F)Oc1cccc(-c2cnc3ccc(-c4ccncc4)nn23)c1,enzyme activity,inhibitor,radiometric,1 µM,activity vs control,97%
O=C(O)[C@@H]1[C@@H](Cn2nnc3ccccc3c2=O)CC[C@H]1C(=O)c1ccc(OCCC2CCOCC2)cc1,cell-free assay,,competition with immobilised ligand,1 µM,remaining binding,99%
N[C@H]1CCN(c2nccc(-c3cnn4ncccc34)n2)C1,binding,,,1 µM,remaining binding,87%
CC(C)(C)c1nc(-c2cccc(NS(=O)(=O)c3c(F)cccc3F)c2F)c(-c2ccnc(N)n2)s1,enzyme activity,inhibitor,radiometric,1 µM,remaining activity,79%
CCCOc1ccc([C@@H]2[C@@H](C(=O)O)[C@H](c3ccc4c(c3)OCO4)CN2CC(=O)Nc2c(CC)cccc2CC)cc1,cell-free assay,,competition with immobilised ligand,1 µM,remaining binding,83%
CCN(CC)c1ccc(C2=NNC(=O)CC2C)cc1[N+](=O)[O-] (centres unmarked),enzyme activity,inhibitor,,10 µM,remaining activity,126%
COc1cc(Cl)c(C(=O)N[C@@H](CN[C@H]2CC[C@@H](N)CC2)Cc2ccc(C#N)cc2)cc1-c1ccc(CN[C@H](C)c2ccc(C)cc2)o1,enzyme activity,inhibitor,,1 µM,remaining activity,95%
O=C(Nc1cnn(-c2csc(C(=O)NC3COC3)c2)c1)Nc1ccccc1Cl,enzyme activity,inhibitor,,5 µM,remaining activity,131%
